The values that follow come from ChEMBL document CHEMBL2150901, “Synthesis and biological activity of tricyclic cycloalkylimidazo-, pyrimido- and diazepinopurinediones” (Eur J Med Chem, 2011).

For data set [1], the system named is Mus musculus. The experiment in a line: Anticonvulsant activity in F1 albino mouse assessed as protection against subcutaneous pentylenetetrazole-induced seizures at 100 mg/kg, ip after 0.5 hrs. It is filed as functional, organism-based. Set-up: dose 100 mg/kg. A digest of the protocol: (§1)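 Male albino F-1 mice (18–25 g), groups of 1–5 (rotorod 2–8). Compound given ip as a suspension in 0.5% methylcellulose at 30, 100 and 300 mg/kg. Seizures by maximal electroshock or subcutaneous pentylenetetrazole; neurotoxicity by rotorod. Read at 0.5 and 4 h, with some at 0.25, 1 and 2 h. Value is the minimum active dose, with protected (or toxic)/tested animals.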

For data set [2], the species on record is Rattus norvegicus. The experiment in a line: Selectivity ratio of Ki for adenosine A1 receptor in rat brain cortical membrane to Ki for adenosine A2A receptor in rat brain striatal membrane. The data set is classed as cell membranes. A digest of the protocol:
(§2)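 Ki ratios from radioligand competition binding. Rat A1 used brain cortical membranes and rat A2A used brain striatal membranes. Human A1 and A2A used membranes of CHO cells expressing the receptors. A1 radioligand [³H]CCPA; A2A radioligand [³H]MSX-2. Potent compounds were tested at 6–7 concentrations spanning 3 orders of magnitude.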

Data set [3] concerns Mus musculus. The experiment in a line: Neurotoxicity in F1 albino mouse assessed as minimal motor impairment at 300 mg/kg, ip after 1 hr by rotorod test. The data set is classed as toxicity, organism-based. Set-up: dose 300 mg/kg, route intraperitoneal. The settings on record: in vivo. A digest of the protocol: as §1
(In general: The rotarod test checks motor coordination on a turning rod.)

Data set [4] deals with Mus musculus. The experiment in a line: Anticonvulsant activity in F1 albino mouse assessed as protection against maximal electroshock-induced seizures at 300 mg/kg, ip after 4 hrs. It is filed as functional, organism-based. More on the design: dose 300 mg/kg. A digest of the protocol: as §1
In general terms: Protection in the maximal electroshock model is a classic sign of anticonvulsant action.

Data set [5] addresses T1, Adenosine receptor A3 (Homo sapiens) (UniProt P0DMS8).
T1 sequence (whole entry): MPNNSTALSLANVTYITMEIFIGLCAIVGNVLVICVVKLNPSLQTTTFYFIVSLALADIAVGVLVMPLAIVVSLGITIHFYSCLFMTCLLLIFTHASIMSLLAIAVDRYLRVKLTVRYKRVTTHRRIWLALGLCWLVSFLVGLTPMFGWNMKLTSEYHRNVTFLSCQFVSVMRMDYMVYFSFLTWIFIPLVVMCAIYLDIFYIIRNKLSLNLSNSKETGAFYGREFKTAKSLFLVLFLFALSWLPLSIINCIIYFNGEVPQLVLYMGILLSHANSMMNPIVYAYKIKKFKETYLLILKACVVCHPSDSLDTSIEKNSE
The experiment in a line: Displacement of [3H]PSB-11 from human recombinant adenosine A3 receptor expressed in CHO cells at 10 uM. The data set is classed as cell-based. A digest of the protocol:
(§3)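 CHO cell membranes expressing the human receptor. Radioligands: A1 [3H]CCPA; A2B [3H]ZM241385 or [3H]PSB-603; A3 [3H]PSB-11. […] Potent compounds run at 6–7 concentrations spanning 3 orders of magnitude; Ki ± SEM.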
A general note: In a radioligand displacement assay an active substance lowers the binding of a labelled ligand.

Data set [6] deals with CHO. The experiment in a line: Selectivity ratio of Ki for adenosine A1 receptor in rat brain cortical membrane to Ki for human recombinant adenosine A1 receptor expressed in CHO cells. The data set is classed as cell-based. Put shortly:
as §2

The target of data set [7] is T2, Adenosine receptor A2b (Homo sapiens) (UniProt P29275).
T2 sequence (whole entry): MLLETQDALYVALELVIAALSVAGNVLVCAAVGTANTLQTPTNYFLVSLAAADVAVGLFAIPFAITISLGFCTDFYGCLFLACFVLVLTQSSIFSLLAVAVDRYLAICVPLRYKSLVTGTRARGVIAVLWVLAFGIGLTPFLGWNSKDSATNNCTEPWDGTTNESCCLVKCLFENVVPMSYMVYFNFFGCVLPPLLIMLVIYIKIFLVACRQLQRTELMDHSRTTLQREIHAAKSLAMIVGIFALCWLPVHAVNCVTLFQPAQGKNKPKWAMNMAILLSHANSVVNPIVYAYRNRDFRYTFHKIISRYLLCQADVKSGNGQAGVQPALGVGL
The experiment in a line: Displacement of [3H]PSB-603 from human recombinant adenosine A2B receptor expressed in CHO cells at 10 uM. It is filed as cell-based. A digest of the protocol:
as §3

The target in data set [8] is Adenosine receptor A2a (Rattus norvegicus, UniProt P30543). The experiment in a line: Displacement of [3H]MSX-2 from adenosine A2A receptor in rat brain striatal membrane. It is filed as cell membranes.
Sequence of Adenosine receptor A2a (Rattus norvegicus, UniProt P30543) (P30543 whole entry): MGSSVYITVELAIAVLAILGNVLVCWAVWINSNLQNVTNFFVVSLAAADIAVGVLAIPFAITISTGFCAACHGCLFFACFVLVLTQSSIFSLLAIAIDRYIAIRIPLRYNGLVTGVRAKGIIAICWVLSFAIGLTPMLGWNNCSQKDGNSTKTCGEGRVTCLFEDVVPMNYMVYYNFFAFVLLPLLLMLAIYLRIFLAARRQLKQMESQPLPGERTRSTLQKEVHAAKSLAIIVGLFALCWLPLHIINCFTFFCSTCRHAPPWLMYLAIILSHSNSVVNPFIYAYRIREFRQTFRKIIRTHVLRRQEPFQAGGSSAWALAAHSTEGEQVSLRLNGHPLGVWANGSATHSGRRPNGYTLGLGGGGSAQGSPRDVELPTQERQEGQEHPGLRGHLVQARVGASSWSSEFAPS
Data set [9] deals with Mus musculus. The experiment in a line: Neurotoxicity in F1 albino mouse assessed as minimal motor impairment at 300 mg/kg, ip after 4 hrs by rotorod test. The data set is classed as toxicity, organism-based. Set-up: dose 300 mg/kg, route intraperitoneal. To be noted: in vivo. Put shortly:
as §1

Data set [10] concerns the target T3, Adenosine receptor A3 (Homo sapiens, UniProt P0DMS8).
T3 sequence (P0DMS8 whole entry): T1 sequence (whole entry)
The experiment in a line: Displacement of [3H]PSB-11 from human recombinant adenosine A3 receptor expressed in CHO cells. The data set is classed as cell-based.

The target of data set [11] is Adenosine receptor A2a (Homo sapiens, UniProt P29274). The experiment in a line: Displacement of [3H]MSX-2 from human recombinant adenosine A2A receptor expressed in CHO cells. The data set is classed as cell-based.
Sequence of Adenosine receptor A2a (Homo sapiens, UniProt P29274) (P29274 whole entry): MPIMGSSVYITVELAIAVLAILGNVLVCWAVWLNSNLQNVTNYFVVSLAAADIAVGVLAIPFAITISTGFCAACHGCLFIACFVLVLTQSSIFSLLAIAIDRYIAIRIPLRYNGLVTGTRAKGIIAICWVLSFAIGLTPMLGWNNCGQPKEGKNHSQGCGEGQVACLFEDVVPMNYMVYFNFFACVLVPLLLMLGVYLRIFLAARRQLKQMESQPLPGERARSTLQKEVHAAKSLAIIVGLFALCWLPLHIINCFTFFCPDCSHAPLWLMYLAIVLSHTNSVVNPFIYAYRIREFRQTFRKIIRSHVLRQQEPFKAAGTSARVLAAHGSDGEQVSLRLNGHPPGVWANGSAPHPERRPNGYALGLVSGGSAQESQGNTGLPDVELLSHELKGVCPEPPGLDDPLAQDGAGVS
The subject of data set [12] is Mus musculus. The experiment in a line: Anticonvulsant activity in F1 albino mouse assessed as protection against subcutaneous pentylenetetrazole-induced seizures at 300 mg/kg, ip after 0.25 hrs. It is filed as functional, organism-based. More on the design: dose 300 mg/kg. A digest of the protocol:
as §1

The target in data set [13] is T4, Adenosine receptor A1 (Rattus norvegicus, UniProt P25099).
T4 sequence (P25099 whole entry): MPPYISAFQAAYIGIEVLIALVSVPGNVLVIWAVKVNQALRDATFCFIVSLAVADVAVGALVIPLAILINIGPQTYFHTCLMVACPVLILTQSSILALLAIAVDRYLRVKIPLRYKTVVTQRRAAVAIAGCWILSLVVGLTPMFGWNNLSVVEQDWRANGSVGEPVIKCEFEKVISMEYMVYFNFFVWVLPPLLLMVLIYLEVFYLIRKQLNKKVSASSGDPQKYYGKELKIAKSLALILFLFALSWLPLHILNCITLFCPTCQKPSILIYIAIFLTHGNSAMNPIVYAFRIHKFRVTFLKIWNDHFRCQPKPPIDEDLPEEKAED
The experiment in a line: Displacement of [3H]CCPA from adenosine A1 receptor in rat brain cortical membrane. The data set is classed as cell membranes.

The subject of data set [14] is Mus musculus. The experiment in a line: Anticonvulsant activity in F1 albino mouse assessed as protection against maximal electroshock-induced seizures at 300 mg/kg, ip after 1 hr. It is filed as functional, organism-based. More on the design: dose 300 mg/kg. Put shortly:
as §1

In data set [15] the test system is Mus musculus. The experiment in a line: Anticonvulsant activity in F1 albino mouse assessed as protection against maximal electroshock-induced seizures at 300 mg/kg, ip after 0.5 hrs. The data set is classed as functional, organism-based. More on the design: dose 300 mg/kg. Put shortly: as §1
Data set [16] deals with Mus musculus. The experiment in a line: Anticonvulsant activity in F1 albino mouse assessed as protection against subcutaneous pentylenetetrazole-induced seizures at 300 mg/kg, ip after 4 hrs. The data set is classed as functional, organism-based. Set-up: dose 300 mg/kg. A digest of the protocol: as §1
Data set [17] concerns the target T5, Adenosine receptor A1 (Homo sapiens, UniProt P30542).
T5 sequence (P30542 whole entry): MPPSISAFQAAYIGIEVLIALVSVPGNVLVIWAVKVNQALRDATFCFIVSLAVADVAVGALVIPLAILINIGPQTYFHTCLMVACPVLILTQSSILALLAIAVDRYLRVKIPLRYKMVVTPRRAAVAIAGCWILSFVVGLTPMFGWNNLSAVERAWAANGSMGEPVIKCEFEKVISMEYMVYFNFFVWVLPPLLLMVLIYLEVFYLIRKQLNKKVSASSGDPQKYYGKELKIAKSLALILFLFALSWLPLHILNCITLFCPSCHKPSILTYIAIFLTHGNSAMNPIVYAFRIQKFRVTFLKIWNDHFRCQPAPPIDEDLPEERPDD
The experiment in a line: Displacement of [3H]CCPA from human recombinant adenosine A1 receptor expressed in CHO cells. It is filed as cell-based.

Data set [18] concerns Mus musculus. The experiment in a line: Neurotoxicity in F1 albino mouse assessed as minimal motor impairment at 300 mg/kg, ip after 0.5 hrs by rotorod test. The data set is classed as toxicity, organism-based. More on the design: dose 300 mg/kg, route intraperitoneal. To be noted: in vivo. A digest of the protocol: as §1
Data set [19] has as its system Mus musculus. The experiment in a line: Neurotoxicity in F1 albino mouse assessed as minimal motor impairment at 300 mg/kg, ip after 0.25 hrs by rotorod test. More on the design: dose 300 mg/kg, route intraperitoneal. The data set is classed as toxicity, organism-based. The settings on record: in vivo. Put shortly: as §1
In data set [20] the test system is CHO. The experiment in a line: Selectivity ratio of Ki for human recombinant adenosine A2A receptor expressed in CHO cells to Ki for adenosine A2A receptor in rat brain striatal membrane. It is filed as cell-based. Put shortly: as §2
Data set [21] deals with Mus musculus. The experiment in a line: Anticonvulsant activity in F1 albino mouse assessed as protection against maximal electroshock-induced seizures at 300 mg/kg, ip after 0.25 hrs. More on the design: dose 300 mg/kg. It is filed as functional, organism-based. Put shortly:
as §1

The target in data set [22] is T6, Adenosine receptor A2b (Homo sapiens, UniProt P29275).
T6 sequence (P29275 whole entry): T2 sequence (whole entry)
The experiment in a line: Displacement of [3H]PSB-603 from human recombinant adenosine A2B receptor expressed in CHO cells. The data set is classed as cell-based. Put shortly:
as §3

Data set [23] deals with Mus musculus. The experiment in a line: Anticonvulsant activity in F1 albino mouse assessed as protection against subcutaneous pentylenetetrazole-induced seizures at 300 mg/kg, ip after 1 hr. The data set is classed as functional, organism-based. More on the design: dose 300 mg/kg. A digest of the protocol:
as §1

Data set [24] concerns Mus musculus. The experiment in a line: Toxicity in F1 albino mouse assessed as mortality following clonic seizures at 300 mg/kg, ip after 0.5 hrs. It is filed as organism-based. More on the design: dose 300 mg/kg, route intraperitoneal. To be noted: in vivo. Put shortly:
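Male albino F-1 mice (18–25 g) were dosed i.p. with a suspension in 0.5% methylcellulose in water at 30, 100 and 300 mg/kg. Screening used MES, subcutaneous pentylenetetrazole (ScMet) and rotorod tests, with 1–5 mice per seizure test.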

Calls of active or inactive are those of the source. The calls are words filed in the database; no cut-off is given here.

Usually inhibition stands for how much of the control response was suppressed. Broadly, the Ki is the equilibrium dissociation constant of an inhibitor or competing ligand from its target. As to `Cn1c(=O)c2c(nc3n2CCCN3CCC2=CCCCC2)n(C)c1=O`, the result in data set [1], in [4], in data set [12], in [14], in [15] and in data set [16] was inactive. The outcome in data set [21] and in data set [23] was inactive. Further, the results for the Ratio Ki in data set [2], in data set [6] and in data set [20] were 44, 2 and 2, respectively. In addition, the Activity result in data set [3], in data set [9], in [18] and in data set [19] was “Non-toxic” each time. Further, the figures for the inhibition in data set [5] and in [7] were 23% and 6%, respectively. Besides, the Ki in [8] is 0.5 µM; in [10] it was over 10 µM; in data set [11] it was 0.933 µM; in data set [13], 14.7 µM; in [17], 6.9 µM; in [22], over 10 µM.

On to `Cn1c(=O)c2c(nc3n2CCCN3C2CCCC2)n(C)c1=O`, for which the Ratio Ki in [2] is 5. The Activity entry in data set [3] was “Non-toxic”; in [9] it was “Non-toxic”; in data set [24], “Toxic”; in data set [18] it was “Non-toxic”; in data set [19] it was “Non-toxic”. Besides, the result in data set [4], in data set [12], in data set [14], in data set [15], in [16] and in data set [21] was inactive. For the same molecule, the Ki in [8] stood at 1 µM; in data set [13], 5.31 µM. In [23], the outcome was Active.
